From ChEMBL document CHEMBL4354843, “Structure-Based Design of a Potent and Selective Covalent Inhibitor for SRC Kinase That Targets a P-Loop Cysteine” (J Med Chem, 2020) come the findings set out here.

The target in experiment [1] is Serine/threonine-protein kinase STK11 (Homo sapiens) (UniProt Q15831). The experiment in a line: Binding affinity to wild-type human full length LKB1 (M1 to Q433 residues) expressed in bacterial expression system assessed as residual binding level at 1 uM by Kinomescan method relative to control. The method in brief: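 Active-site-directed KinomeScan competition binding panel covering 468 kinases, compound tested at 1 μM. Each readout is the kinase signal remaining with compound, expressed as a percentage of the DMSO control. […]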
Chain of Serine/threonine-protein kinase STK11 (Homo sapiens) (Q15831 whole entry, the tested form may be a part): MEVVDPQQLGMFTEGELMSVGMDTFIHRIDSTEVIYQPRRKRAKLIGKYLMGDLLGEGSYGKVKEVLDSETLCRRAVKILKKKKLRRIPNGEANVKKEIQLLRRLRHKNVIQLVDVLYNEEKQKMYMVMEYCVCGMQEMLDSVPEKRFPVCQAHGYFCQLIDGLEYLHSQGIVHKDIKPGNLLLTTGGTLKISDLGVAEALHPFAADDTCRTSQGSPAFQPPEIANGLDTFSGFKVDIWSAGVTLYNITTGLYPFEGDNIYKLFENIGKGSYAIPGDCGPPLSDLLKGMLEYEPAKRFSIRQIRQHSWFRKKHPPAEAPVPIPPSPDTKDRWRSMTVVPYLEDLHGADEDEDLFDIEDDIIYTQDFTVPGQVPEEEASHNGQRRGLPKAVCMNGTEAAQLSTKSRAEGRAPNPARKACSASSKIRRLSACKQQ

Experiment [2] concerns the target Serine/threonine-protein kinase haspin (Homo sapiens) (UniProt Q8TF76). The experiment is described as follows: Binding affinity to wild-type human partial length HASPIN (I452 to K798 residues) expressed in mammalian expression system assessed as residual binding level at 1 uM by Kinomescan method relative to control.
The target of experiment [3] is Mitogen-activated protein kinase kinase kinase 19 (Homo sapiens) (UniProt Q56UN5). The experiment in a line: Binding affinity to wild-type human partial length YSK4 (T1019 to H1328 residues) expressed in mammalian expression system assessed as residual binding level at 1 uM by Kinomescan method relative to control. The method in brief: (§1)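 Active site-directed competition binding panel (KinomeScan, 468 kinases). Test compound at 1 μM. Read-out is kinase binding remaining versus DMSO control, expressed as percent of control. Scores above 35% are treated as weak binding.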

In experiment [4] the target is Serine/threonine-protein kinase WNK1 (Homo sapiens) (UniProt Q9H4A3). The experiment is described as follows: Binding affinity to wild-type human partial length WNK1 (Q194 to A490 residues) expressed in mammalian expression system assessed as residual binding level at 1 uM by Kinomescan method relative to control.
Experiment [5] deals with Cyclin-dependent kinase-like 3 (Homo sapiens) (UniProt Q8IVW4). The experiment is described as follows: Binding affinity to wild-type human partial length CDKL3 (M1 to D327 residues) expressed in bacterial expression system assessed as residual binding level at 1 uM by Kinomescan method relative to control.
Chain of Cyclin-dependent kinase-like 3 (Homo sapiens) (Q8IVW4 whole entry, looked up, the tested form may be a part): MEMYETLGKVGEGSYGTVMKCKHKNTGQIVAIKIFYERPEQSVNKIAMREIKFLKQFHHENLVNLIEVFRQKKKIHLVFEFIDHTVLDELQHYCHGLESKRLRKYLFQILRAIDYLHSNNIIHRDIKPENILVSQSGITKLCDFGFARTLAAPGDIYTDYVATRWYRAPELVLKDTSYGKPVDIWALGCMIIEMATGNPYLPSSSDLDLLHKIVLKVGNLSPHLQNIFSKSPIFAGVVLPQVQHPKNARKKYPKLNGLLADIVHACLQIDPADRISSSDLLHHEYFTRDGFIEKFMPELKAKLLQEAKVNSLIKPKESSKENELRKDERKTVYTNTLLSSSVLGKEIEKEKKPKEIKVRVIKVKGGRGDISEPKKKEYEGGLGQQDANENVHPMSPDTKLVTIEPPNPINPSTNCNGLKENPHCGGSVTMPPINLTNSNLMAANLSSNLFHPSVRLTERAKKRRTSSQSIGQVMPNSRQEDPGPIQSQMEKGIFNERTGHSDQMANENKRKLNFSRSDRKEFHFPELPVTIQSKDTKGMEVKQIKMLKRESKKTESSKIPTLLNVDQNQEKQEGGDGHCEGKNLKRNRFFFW
The target of experiment [6] is Serine/threonine-protein kinase VRK2 (Homo sapiens) (UniProt Q86Y07). The experiment is described as follows: Binding affinity to wild-type human partial length VRK2 (M1 to T336 residues) expressed in mammalian expression system assessed as residual binding level at 1 uM by Kinomescan method relative to control. The method in brief: as §1
Experiment [7] addresses Platelet-derived growth factor receptor alpha (Homo sapiens) (UniProt P16234). The experiment is described as follows: Binding affinity to wild-type human partial length PDGFRA (V575 to D1002 residues) expressed in mammalian expression system assessed as residual binding level at 1 uM by Kinomescan method relative to control. In short, it runs like this:
(§2)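 Active-site-directed competition binding panel of 468 kinases (KinomeScan), compound at 1 μM. The read-out is kinase remaining bound, given as a percentage of the DMSO control. […]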

Experiment [8] deals with TRAF2 and NCK-interacting protein kinase (Homo sapiens) (UniProt Q9UKE5). The experiment is described as follows: Binding affinity to wild-type human partial length TNIK (D4 to K311 residues) expressed in bacterial expression system assessed as residual binding level at 1 uM by Kinomescan method relative to control.
The target of experiment [9] is Tyrosine-protein kinase JAK3 (Homo sapiens) (UniProt P52333). The experiment in a line: Binding affinity to wild-type human partial length JAK3 JH1 catalytic domain (I781 to S1124 residues) expressed in mammalian expression system assessed as residual binding level at 1 uM by Kinomescan method relative to control. The method in brief: as §2
Chain of Tyrosine-protein kinase JAK3 (Homo sapiens) (P52333 whole entry, the tested form may be a part): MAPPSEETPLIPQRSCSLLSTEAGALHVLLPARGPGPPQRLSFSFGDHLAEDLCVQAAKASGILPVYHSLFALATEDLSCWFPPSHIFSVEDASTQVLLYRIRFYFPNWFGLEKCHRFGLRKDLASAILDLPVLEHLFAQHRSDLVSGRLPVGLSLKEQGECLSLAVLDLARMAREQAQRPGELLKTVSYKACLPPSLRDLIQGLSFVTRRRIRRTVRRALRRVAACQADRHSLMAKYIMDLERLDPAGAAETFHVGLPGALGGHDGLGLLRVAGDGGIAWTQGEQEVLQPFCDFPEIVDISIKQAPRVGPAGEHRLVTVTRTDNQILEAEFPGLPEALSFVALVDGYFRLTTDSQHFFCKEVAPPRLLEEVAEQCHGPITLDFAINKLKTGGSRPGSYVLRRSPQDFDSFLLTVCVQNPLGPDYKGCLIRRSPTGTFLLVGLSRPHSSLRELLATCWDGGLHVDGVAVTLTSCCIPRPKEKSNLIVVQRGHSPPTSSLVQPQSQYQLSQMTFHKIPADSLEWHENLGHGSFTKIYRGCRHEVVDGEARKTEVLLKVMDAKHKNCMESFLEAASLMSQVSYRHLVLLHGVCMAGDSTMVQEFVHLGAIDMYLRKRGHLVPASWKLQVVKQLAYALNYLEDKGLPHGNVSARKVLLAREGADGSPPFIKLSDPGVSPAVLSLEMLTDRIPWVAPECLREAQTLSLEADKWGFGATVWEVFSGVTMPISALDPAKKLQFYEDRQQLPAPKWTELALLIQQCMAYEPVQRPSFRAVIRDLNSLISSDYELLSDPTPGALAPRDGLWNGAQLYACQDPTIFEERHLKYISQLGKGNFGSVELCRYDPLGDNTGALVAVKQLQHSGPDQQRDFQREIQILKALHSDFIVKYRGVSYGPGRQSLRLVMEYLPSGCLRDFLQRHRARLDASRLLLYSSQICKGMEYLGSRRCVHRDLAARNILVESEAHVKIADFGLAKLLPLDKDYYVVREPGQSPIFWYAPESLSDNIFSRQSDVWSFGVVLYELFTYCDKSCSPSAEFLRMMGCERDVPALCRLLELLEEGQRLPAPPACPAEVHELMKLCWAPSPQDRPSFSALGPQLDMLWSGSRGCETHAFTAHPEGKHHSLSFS
Experiment [10] addresses SRSF protein kinase 1 (Homo sapiens) (UniProt Q96SB4). The experiment in a line: Binding affinity to wild-type human full length SRPK1 (M1 to S655 residues) expressed in bacterial expression system assessed as residual binding level at 1 uM by Kinomescan method relative to control. In short, it runs like this:
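Active site-directed binding assay (KinomeScan) run across a 468-kinase panel, with the test compound at 1 μM. The read-out is the remaining kinase signal in the presence of compound, expressed as a percentage of the DMSO control. Scores above 35% were taken as weak binding and were not reported.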

Experiment [11] concerns the target Mitogen-activated protein kinase; ERK1/ERK2 (Homo sapiens) (UniProt P27361+P28482). The experiment is described as follows: Inhibition of ERK1/2 in human HCC827 cells assessed as blocking of ERK1/2 pulldown at 1 uM in presence of TL13-68 incubated for 2 hrs by Western blot analysis. It is filed as cell-based. In short, it runs like this:
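H1975 or HCC827 cells treated with 1 μM compound or DMSO for 2 h, rinsed twice in cold PBS, and lysed in M-PER with protease/phosphatase inhibitors. Lysate rocked overnight at 4 °C with 1 μM TL13-68, then streptavidin pulldown with five cold washes. Bound kinases detected by Western blot. Two independent experiments.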
(In general: In western blotting, separated proteins are transferred to a membrane and probed.)

Experiment [12] addresses Dual specificity mitogen-activated protein kinase kinase 4 (Homo sapiens) (UniProt P45985). The experiment in a line: Binding affinity to wild-type human partial length MEK4 (S84 to D399 residues) expressed in mammalian expression system assessed as residual binding level at 1 uM by Kinomescan method relative to control.
Experiment [13] deals with Phosphatidylinositol 4,5-bisphosphate 3-kinase catalytic subunit alpha isoform (Homo sapiens), P42336 [H1047Y]. The experiment is described as follows: Binding affinity to human partial length PIK3CA H1047Y mutant (R108 to N1068 residues) expressed in mammalian expression system assessed as residual binding level at 1 uM by Kinomescan method relative to control. The method in brief:
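KinomeScan active site-directed competition binding panel (468 kinases), compound tested at 1 μM. Result expressed as remaining kinase signal versus DMSO control (percent of control).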

Experiment [14] deals with Phosphatidylinositol 5-phosphate 4-kinase type-2 gamma (Homo sapiens) (UniProt Q8TBX8). The experiment in a line: Binding affinity to wild-type human partial length PIP5K2C (M1 to A421 residues) expressed in mammalian expression system assessed as residual binding level at 1 uM by Kinomescan method relative to control.
The target of experiment [15] is Tyrosine-protein kinase Fer (Homo sapiens) (UniProt P16591). The experiment in a line: Binding affinity to wild-type human partial length FER (S542 to T822 residues) expressed in bacterial expression system assessed as residual binding level at 1 uM by Kinomescan method relative to control.
Experiment [16] concerns the target Dual specificity protein kinase CLK4 (Homo sapiens) (UniProt Q9HAZ1). The experiment in a line: Binding affinity to wild-type human partial length CLK4 (R135 to K481 residues) expressed in bacterial expression system assessed as residual binding level at 1 uM by Kinomescan method relative to control.
For experiment [17], the target named is MAP/microtubule affinity-regulating kinase 4 (Homo sapiens) (UniProt Q96L34). The experiment in a line: Binding affinity to wild-type human partial length MARK4 (K29 to G340 residues) expressed in bacterial expression system assessed as residual binding level at 1 uM by Kinomescan method relative to control.
In experiment [18] the target is Serine/threonine-protein kinase PLK1 (Homo sapiens) (UniProt P53350). The experiment in a line: Binding affinity to wild-type human partial length PLK1 (A33 to F325 residues) expressed in mammalian expression system assessed as residual binding level at 1 uM by Kinomescan method relative to control.
Chain of Serine/threonine-protein kinase PLK1 (Homo sapiens) (P53350 whole entry, the tested form may be a part): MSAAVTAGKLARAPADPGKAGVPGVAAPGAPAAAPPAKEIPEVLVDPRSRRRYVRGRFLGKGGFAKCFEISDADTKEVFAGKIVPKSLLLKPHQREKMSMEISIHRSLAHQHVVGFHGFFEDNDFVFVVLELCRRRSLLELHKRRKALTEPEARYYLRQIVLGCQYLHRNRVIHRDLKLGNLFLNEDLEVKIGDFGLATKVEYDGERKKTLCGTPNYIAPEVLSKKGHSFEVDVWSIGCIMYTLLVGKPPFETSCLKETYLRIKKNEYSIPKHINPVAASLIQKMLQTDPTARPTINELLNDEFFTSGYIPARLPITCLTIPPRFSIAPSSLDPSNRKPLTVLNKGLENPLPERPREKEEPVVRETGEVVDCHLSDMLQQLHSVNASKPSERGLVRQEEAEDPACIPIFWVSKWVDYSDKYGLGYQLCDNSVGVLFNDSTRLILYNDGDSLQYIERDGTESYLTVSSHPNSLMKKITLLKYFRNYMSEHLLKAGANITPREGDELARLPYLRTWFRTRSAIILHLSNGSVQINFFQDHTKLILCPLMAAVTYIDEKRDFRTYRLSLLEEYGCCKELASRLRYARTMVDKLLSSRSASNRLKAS
Experiment [19] deals with Serine/threonine-protein kinase TNNI3K (Homo sapiens) (UniProt Q59H18). The experiment in a line: Binding affinity to wild-type human full length TNNI3K (M1 to S835 residues) expressed in bacterial expression system assessed as residual binding level at 1 uM by Kinomescan method relative to control. The method in brief: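 KinomeScan, an active site-directed competition binding panel of 468 kinases. The test compound was at 1 μM. The readout is remaining kinase binding as a percentage of the DMSO control. Scores above 35% were treated as weak binding and not listed.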
Chain of Serine/threonine-protein kinase TNNI3K (Homo sapiens) (Q59H18 whole entry, the tested form may be a part): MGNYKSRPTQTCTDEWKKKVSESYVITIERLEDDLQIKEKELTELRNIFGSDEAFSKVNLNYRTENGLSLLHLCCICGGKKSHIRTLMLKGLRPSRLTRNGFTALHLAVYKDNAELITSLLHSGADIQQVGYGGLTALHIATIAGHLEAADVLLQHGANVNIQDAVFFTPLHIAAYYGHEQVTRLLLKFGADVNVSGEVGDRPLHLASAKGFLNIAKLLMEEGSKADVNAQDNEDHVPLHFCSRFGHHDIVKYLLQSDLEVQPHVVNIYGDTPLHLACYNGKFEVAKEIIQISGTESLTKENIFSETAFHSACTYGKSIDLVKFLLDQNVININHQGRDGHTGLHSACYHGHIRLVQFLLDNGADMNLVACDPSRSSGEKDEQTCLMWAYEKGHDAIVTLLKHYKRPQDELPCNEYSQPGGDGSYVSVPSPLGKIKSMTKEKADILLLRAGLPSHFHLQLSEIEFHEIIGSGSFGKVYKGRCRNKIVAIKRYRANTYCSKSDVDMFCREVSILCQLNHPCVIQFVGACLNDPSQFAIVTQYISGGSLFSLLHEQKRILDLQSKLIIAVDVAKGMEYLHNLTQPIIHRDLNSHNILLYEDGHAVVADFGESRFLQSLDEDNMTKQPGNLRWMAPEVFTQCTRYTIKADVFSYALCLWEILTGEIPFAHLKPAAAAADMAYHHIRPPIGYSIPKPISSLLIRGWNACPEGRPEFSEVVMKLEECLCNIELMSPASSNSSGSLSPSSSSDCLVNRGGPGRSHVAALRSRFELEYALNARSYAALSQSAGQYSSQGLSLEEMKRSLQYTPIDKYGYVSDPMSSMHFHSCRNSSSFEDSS

Activity calls are given as the source filed them. No cut-off for these calls is given here.

Chain of Mitogen-activated protein kinase; ERK1/ERK2 (Homo sapiens) (P27361 whole entry, looked up): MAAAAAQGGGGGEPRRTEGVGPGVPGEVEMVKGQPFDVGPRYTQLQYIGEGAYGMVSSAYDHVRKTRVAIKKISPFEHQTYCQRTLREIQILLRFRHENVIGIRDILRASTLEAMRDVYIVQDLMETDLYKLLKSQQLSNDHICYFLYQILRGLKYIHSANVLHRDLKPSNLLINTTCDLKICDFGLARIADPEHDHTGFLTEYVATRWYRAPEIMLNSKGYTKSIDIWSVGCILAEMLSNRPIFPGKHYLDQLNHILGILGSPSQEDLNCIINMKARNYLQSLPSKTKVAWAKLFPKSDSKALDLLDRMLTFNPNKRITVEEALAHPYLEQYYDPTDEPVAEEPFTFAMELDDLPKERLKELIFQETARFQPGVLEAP
Chain of Mitogen-activated protein kinase; ERK1/ERK2 (Homo sapiens) (P28482 whole entry, looked up): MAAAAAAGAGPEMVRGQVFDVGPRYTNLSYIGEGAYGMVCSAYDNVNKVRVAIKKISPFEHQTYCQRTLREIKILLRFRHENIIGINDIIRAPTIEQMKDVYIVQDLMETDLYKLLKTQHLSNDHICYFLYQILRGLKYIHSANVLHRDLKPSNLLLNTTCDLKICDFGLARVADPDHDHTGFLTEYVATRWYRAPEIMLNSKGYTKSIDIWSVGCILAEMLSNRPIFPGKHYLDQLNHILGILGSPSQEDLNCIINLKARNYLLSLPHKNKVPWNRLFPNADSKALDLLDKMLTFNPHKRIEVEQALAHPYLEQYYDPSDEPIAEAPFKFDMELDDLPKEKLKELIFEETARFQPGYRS
Chain of Dual specificity protein kinase CLK4 (Homo sapiens) (Q9HAZ1 whole entry, looked up, the tested form may be a part): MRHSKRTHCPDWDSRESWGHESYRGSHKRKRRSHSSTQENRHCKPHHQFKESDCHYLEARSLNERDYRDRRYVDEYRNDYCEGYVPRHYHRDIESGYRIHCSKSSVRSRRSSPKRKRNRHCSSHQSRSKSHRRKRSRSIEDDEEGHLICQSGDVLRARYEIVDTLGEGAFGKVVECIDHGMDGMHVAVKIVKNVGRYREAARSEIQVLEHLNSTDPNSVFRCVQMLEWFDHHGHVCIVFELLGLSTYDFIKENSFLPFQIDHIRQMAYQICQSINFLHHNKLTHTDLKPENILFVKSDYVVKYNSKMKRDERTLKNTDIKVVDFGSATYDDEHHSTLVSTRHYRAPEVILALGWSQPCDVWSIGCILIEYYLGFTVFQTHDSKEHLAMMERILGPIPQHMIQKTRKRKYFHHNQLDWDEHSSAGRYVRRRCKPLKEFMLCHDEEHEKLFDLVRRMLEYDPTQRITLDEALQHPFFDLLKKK

With `C=CC(=O)Nc1ccccc1Nc1nc(Nc2ccc(N3CCN(C)CC3)cc2)ncc1C(=O)Nc1c(C)cccc1Cl`, the Activity in experiment [1] was 100%; in experiment [2], 100%; in [3] it was 83%; in experiment [4], 100%; in experiment [5] it was 100%; in experiment [6], 71%. The Activity in [7] came out at 90%; in experiment [8], 100%; in experiment [9] it was 88%; in [10] it was 100%; in experiment [12], 91%; in experiment [13], 100%. The Activity stood at 100% in experiment [14]; 100% in experiment [15]; 100% in experiment [16]; 95% in experiment [17]; 100% in experiment [18]; 83% in experiment [19]. Also, in experiment [11], the inhibition result is “inactive”.
